Hits are enriched below; roughly 5.9% of the tested compounds scored in any of these assays.
T cruzi growth-1: T. cruzi intracellular proliferation inhibitors, primary screen, cell-based, beta-gal Tulahuen parasites, NIH3T3 host, luminescence | T. cruzi beta-gal in NIH3T3, GalScreen luminescence, 90 h | actives 5.9% (n = 77,000) | inhibition, % at 8.34 µM;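 active = mean inhibition above about 93%, with at least 55% of replicates each passing it, limit read from the data, passing the limit was not always enough; inconclusive = only one of those two conditions holds; inactive = neither condition holds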
IDH1 mut inh: inhibitors of IDH1 R132H reductase, primary screen, biochemical, plate reader, single point; Isocitrate dehydrogenase [NADP] cytoplasmic (Homo sapiens), O75874; diaphorase/resazurin fluorescence, 60 min; inhibition, % at 10 µM; actives 0.18% (n = 70,000); AID 624101, 2012; in the data active = inhibition above about 34%; inconclusive = no clear call, values can overlap the other calls; inactive = below about 11%
Target sequence (O75874 whole entry R132H): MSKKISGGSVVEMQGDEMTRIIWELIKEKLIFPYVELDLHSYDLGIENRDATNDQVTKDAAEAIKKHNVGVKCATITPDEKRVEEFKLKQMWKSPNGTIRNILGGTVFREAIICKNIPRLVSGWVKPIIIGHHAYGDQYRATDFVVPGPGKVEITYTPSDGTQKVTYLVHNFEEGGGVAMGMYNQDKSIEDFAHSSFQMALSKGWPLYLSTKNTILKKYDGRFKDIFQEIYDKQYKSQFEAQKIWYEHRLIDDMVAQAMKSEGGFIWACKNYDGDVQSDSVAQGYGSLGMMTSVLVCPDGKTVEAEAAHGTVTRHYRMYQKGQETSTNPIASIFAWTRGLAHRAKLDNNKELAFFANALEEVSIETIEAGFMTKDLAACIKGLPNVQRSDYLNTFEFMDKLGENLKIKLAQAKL
KDM4C inh: inhibitors of GASC-1 (KDM4C) histone demethylase, primary screen, biochemical, single concentration HTS. AID 720574, 2013. Lysine-specific demethylase 4C (Homo sapiens), Q9H3R0. inhibition, % at 12.5 µM. GST-KDM4C 2-372, H3K9me3 peptide, LANCE TR-FRET. actives 0.15% (n = 96,000);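 active = mean replicate inhibition above about 25%, with at least 55% of replicates also reaching it, limit read from the data, passing the limit was not always enough; inconclusive = only one of those two conditions met; inactive = neither condition met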
Target sequence (Q9H3R0 2-372 limits assumed): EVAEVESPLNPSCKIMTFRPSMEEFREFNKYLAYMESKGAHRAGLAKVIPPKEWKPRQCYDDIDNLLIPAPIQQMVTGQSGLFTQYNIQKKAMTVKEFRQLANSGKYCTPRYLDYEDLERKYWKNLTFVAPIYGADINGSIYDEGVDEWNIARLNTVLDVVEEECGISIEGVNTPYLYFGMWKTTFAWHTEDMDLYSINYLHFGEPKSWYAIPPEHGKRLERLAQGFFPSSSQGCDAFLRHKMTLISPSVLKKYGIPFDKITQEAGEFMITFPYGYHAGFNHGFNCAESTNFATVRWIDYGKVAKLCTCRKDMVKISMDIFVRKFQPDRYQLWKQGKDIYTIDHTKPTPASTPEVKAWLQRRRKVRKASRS
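Material: GST-tagged GASC-1 (JMJD2C) catalytic fragment, aa 2-372 / Quantity: enzyme final amount 10 nM / Medium: HEPES buffer, pH 7.5, plus ascorbate / Doses: one test concentration per compound / Incubation: 30 min reaction, 60 min detection, RT / Measured by: LANCE TR-FRET / Read-out: inhibition from TR-FRET ratio decrease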
Pf Dd2 inh: P. falciparum Dd2 growth inhibitors, primary screen, SYBR Green fluorescence, single dose replicates; 72 h; hits give low values; activity change, % at 10 µM; actives 2.3% (n = 94,000); in the data active = activity change below about -80%; inconclusive = no clear call, values can overlap the other calls
T cruzi growth-2: T. cruzi intracellular proliferation inhibitors, confirmation, cell-based, NIH3T3 host, beta-gal parasite, luminescence, cherry-pick | shares compounds with T cruzi growth-1 | T. cruzi beta-gal in NIH3T3, GalScreen luminescence, 90 h | inhibition, % at 8.35 µM | actives 72% (n = 5,600);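 active = mean replicate inhibition above about 95% and at least 55% of replicates individually reaching it, limit read from the data; inconclusive = only one of the two criteria is met; inactive = neither criterion is met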
T cruzi growth-3: inhibitors of intracellular T. cruzi replication, confirmation, NIH3T3 host cells, beta-gal parasites, cherry-pick, set 2; actives 21% (n = 5,600); inhibition, % at 2.09 µM; AID 651740, 2012; shares compounds with T cruzi growth-1; T. cruzi beta-gal in NIH3T3, GalScreen luminescence, 90 h;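 active = mean inhibition above about 95%, with at least 55% of replicates also reaching it, limit read from the data; inconclusive = meets just one of the two conditions; inactive = meets neither condition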
3T3 cytotox: cytotoxicity in mouse NIH/3T3 fibroblasts, confirmation, cytotoxicity control for T. cruzi proliferation inhibitor project, cell-based, cherry-pick, single point; shares compounds with T cruzi growth-1; NIH/3T3 viability, CellTiter-Glo ATP luminescence, 90 h; cytotoxicity (signal decrease), % at 8.35 µM; actives 14% (n = 5,600); AID 651742, 2012;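 active = mean signal decrease across replicates above about 35% based on untreated-well scatter, with enough replicates individually passing, limit read from the data; inconclusive = no rule stated though some were filed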
3T3 cytotox 2: NIH/3T3 fibroblast cytotoxicity, confirmation, cytotoxicity control, cell-based, cherry-pick, single point, set 2; shares compounds with T cruzi growth-1; NIH/3T3 viability, CellTiter-Glo ATP luminescence, 90 h; inhibition, % at 24.9 µM; actives 56% (n = 5,600); AID 651744, 2012;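 active = mean loss of cell viability signal at or above a set limit, and enough replicates individually reaching it; inconclusive = meets only the mean limit or only the replicate share; inactive = meets neither condition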
Each line names hits and unclear results; the compound was inactive in the other large screens (follow-up assays come after a bar, where shown).

Cc1cc(NC(=O)C2C(=O)c3ccccc3S(=O)(=O)N2C)no1 (stereo not given)	none (no result: T cruzi growth-1, KDM4C inh, Pf Dd2 inh)
C[C@@H]1CN([C@@H](C)CO)S(=O)(=O)c2ccc(C#Cc3ccccn3)cc2O[C@@H]1CN(C)Cc1cccc(F)c1	T cruzi growth-1 119 | T cruzi growth-2 108 | T cruzi growth-3 inconclusive | 3T3 cytotox inactive | 3T3 cytotox 2 inactive
C[C@@H]1CCCCO[C@H](CN(C)Cc2ccc(Cl)c(Cl)c2)[C@H](C)CN([C@@H](C)CO)C(=O)c2cc(NC(=O)Nc3ccc(C(F)(F)F)cc3)ccc2O1	Pf Dd2 inh inconclusive
O=C(CSc1nc(O)cc(=O)[nH]1)Nc1ccccc1	none (no result: T cruzi growth-1, KDM4C inh, Pf Dd2 inh)
Cc1cc(C)c(NC(=O)CSc2nnc(-c3ccncc3)n2-c2ccccc2)c([N+](=O)[O-])c1	none (no result: T cruzi growth-1, KDM4C inh, Pf Dd2 inh)
CC(=O)Nc1ccc(C(=O)CSc2cc(C)c3ccccc3n2)cc1	none (no result: T cruzi growth-1, KDM4C inh, Pf Dd2 inh)
COc1ccc(S(=O)(=O)Nc2ccc3c(c2)C(=O)N([C@@H](C)CO)C[C@@H](C)[C@H](CN(C)S(=O)(=O)c2ccc(Cl)cc2)OCCCC[C@H](C)O3)cc1	T cruzi growth-1 100 | T cruzi growth-2 108 | T cruzi growth-3 inactive | 3T3 cytotox inactive | 3T3 cytotox 2 inactive
C[C@H](CO)N1C[C@H](C)[C@H](CN(C)C(=O)C2CCCCC2)Oc2ncc(C#CCc3ccccc3)cc2C1=O	none (no result: IDH1 mut inh)
C[C@@H]1CCCCO[C@@H](CN(C)Cc2ccc(C(F)(F)F)cc2)[C@@H](C)CN([C@H](C)CO)C(=O)c2cc(NC(=O)Cc3ccccc3)ccc2O1	none (no result: IDH1 mut inh)
N#C[C@@H]1[C@H](c2ccc(C#Cc3ccccc3F)cc2)[C@H](CO)N1C(=O)C1CC1	T cruzi growth-1 100.1 (no result: IDH1 mut inh) | T cruzi growth-2 102.1 | T cruzi growth-3 110.1 | 3T3 cytotox inactive | 3T3 cytotox 2 44.5
O=C(Nc1cccc(F)c1)N1CCCCN2[C@H](CO)[C@H](c3ccc(-c4ccccc4F)cc3)[C@@H]2C1	T cruzi growth-1 106.9 (no result: IDH1 mut inh) | T cruzi growth-2 95.6 | T cruzi growth-3 inactive | 3T3 cytotox inactive | 3T3 cytotox 2 59.1
CC(=O)N(C)C[C@H]1Oc2cc(C#Cc3cccc(F)c3)ccc2S(=O)(=O)N([C@H](C)CO)C[C@@H]1C	none
O=C(Cn1cnc2ccccc2c1=O)Nc1cccc(Cl)c1Cl	none (no result: T cruzi growth-1, KDM4C inh, Pf Dd2 inh)
C[C@H](CO)N1C[C@H](C)[C@@H](CN(C)Cc2ccccn2)Oc2ncc(C#CCC3CCCC3)cc2C1=O	none (no result: KDM4C inh)
C[C@H]1CN([C@@H](C)CO)C(=O)c2c(c3ccccc3n2C)-c2ccccc2CO[C@@H]1CN(C)C(=O)Nc1cccc(Cl)c1Cl	Pf Dd2 inh -84 (no result: T cruzi growth-1, IDH1 mut inh)
Cc1noc(C)c1NC(=O)N[C@H]1CC[C@@H](CC(=O)NCCCN(C)C)O[C@@H]1CO	T cruzi growth-1 inconclusive | T cruzi growth-2 inactive | T cruzi growth-3 inactive | 3T3 cytotox inactive | 3T3 cytotox 2 inactive
Cc1nc(SCC(=O)NCc2ccccc2)c2c(C)c(C)sc2n1	none (no result: T cruzi growth-1, KDM4C inh, Pf Dd2 inh)
N#C[C@@H]1[C@@H](c2ccc(C#Cc3ccccc3F)cc2)[C@@H](CO)N1C(=O)C1CCCCC1	T cruzi growth-1 102.1 (no result: IDH1 mut inh) | T cruzi growth-2 109.2 | T cruzi growth-3 inactive | 3T3 cytotox inactive | 3T3 cytotox 2 79.5
Cn1c(SCC(=O)Nc2ccccc2)nnc1-c1ccccc1F	none (no result: T cruzi growth-1, KDM4C inh, Pf Dd2 inh)
C[C@H]1CCCCO[C@@H](CN(C)Cc2ccc(C(F)(F)F)cc2)[C@@H](C)CN([C@@H](C)CO)C(=O)c2cc(NC(=O)c3ccccc3)ccc2O1	none (no result: IDH1 mut inh)
N#C[C@H]1[C@H](c2ccc(C#Cc3ccc(F)cc3)cc2)[C@H](CO)N1C(=O)C1CC1	T cruzi growth-1 113.8 (no result: IDH1 mut inh) | T cruzi growth-2 101.6 | T cruzi growth-3 inactive | 3T3 cytotox inactive | 3T3 cytotox 2 80.0
COCC(=O)N1[C@H](C#N)[C@@H](c2ccc(C#Cc3ccccc3F)cc2)[C@H]1CO	T cruzi growth-1 101.5 | T cruzi growth-2 98.1 | T cruzi growth-3 inactive | 3T3 cytotox inactive | 3T3 cytotox 2 inactive
COc1ccccc1CNC(=O)C[C@H]1CC[C@H]2[C@@H](COC[C@@H](O)CN2Cc2ccccc2)O1	none (no result: T cruzi growth-1, IDH1 mut inh)
COc1ccc(S(=O)(=O)N2CCCCN3[C@H](CO)[C@@H](c4ccc(C#CC(C)C)cc4)[C@@H]3C2)cc1	T cruzi growth-1 96 (no result: IDH1 mut inh) | T cruzi growth-2 101 | T cruzi growth-3 inactive | 3T3 cytotox inactive | 3T3 cytotox 2 inactive
O=C(CSc1nc(O)c(-c2ccccc2)c(=O)[nH]1)N(c1ccccc1)c1ccccc1	none (no result: T cruzi growth-1, KDM4C inh, Pf Dd2 inh)
O=C(Nc1ccc(C(F)(F)F)cc1)Nc1ccc2c(c1)[C@H]1C[C@@H](CC(=O)N3CCc4ccccc4C3)O[C@H](CO)[C@H]1O2	T cruzi growth-1 inconclusive | T cruzi growth-2 inactive | T cruzi growth-3 111.6 | 3T3 cytotox inactive | 3T3 cytotox 2 39.5
COc1ccc(-c2ccc3c(c2)[C@H]2[C@H](CCN2S(=O)(=O)C2=NC(C)C=N2)[C@@H](CO)N3C)cc1 (stereo not given in full)	T cruzi growth-1 101 (no result: IDH1 mut inh) | T cruzi growth-2 104 | T cruzi growth-3 106 | 3T3 cytotox inactive | 3T3 cytotox 2 inactive
C[C@H]1CN([C@@H](C)CO)C(=O)c2cccc(NS(=O)(=O)c3ccc(Cl)cc3)c2O[C@H]1CN(C)Cc1ccc(C(=O)Nc2ccccc2N)cc1	T cruzi growth-1 104.2, Pf Dd2 inh -89.1 | T cruzi growth-2 inactive | T cruzi growth-3 inactive | 3T3 cytotox inactive | 3T3 cytotox 2 38.5
CC(C)NC(=O)N[C@H]1CC[C@H](CCNC(=O)C2CCC2)O[C@H]1CO	KDM4C inh 27 (no result: T cruzi growth-1)
